Test results from ChEMBL document CHEMBL1157765, “Synthesis of DOTA-conjugated multimeric [Tyr3]octreotide peptides via a combination of Cu(I)-catalyzed "click" cycloaddition and thio acid/sulfonyl azide "sulfo-click" amidation and their in vivo evaluation” (J Med Chem, 2010).

Key:
[1] = molecular target: Somatostatin receptor type 2 (Rattus norvegicus, UniProt P30680); test: Displacement of [111In]DOTA0,Tyr3]octreotide from SSTR2 receptor in rat AR42J cells; type: cell-based, AR-42J
In short: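 AR42J cells (DMEM, 10% FCS, 37 °C, 5% CO₂) seeded 8 × 10⁵/well and grown to confluence, washed with DMEM + 0.1% BSA. Incubated 3 h at 37 °C with [¹¹¹In-DOTA⁰,Tyr³]octreotide tracer (40 000 dpm) and unlabeled peptide at 0.1-300 nM. Washed twice; cell-bound activity γ-counted. IC₅₀ from fitted sigmoidal displacement curves with 95% CI.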

[2] = Octanol-water partition coefficient, log D at pH 7.4; type: physicochemical
In short: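 ¹¹¹In-labeled conjugate (~148 kBq) in PBS pH 7.4 mixed 1:1 with n-octanol and shaken 2 min. Phases separated by centrifugation (5 min, 250g); triplicate aliquots of each layer γ-counted. log D = log₁₀(octanol counts/aqueous counts), from at least two independent experiments.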

Blood [3] = test: Biodistribution in blood of BALB/c mouse bearing rat AR42J cells at 0.37 MBq, iv after 2 hrs; type: ADME, organism-based, AR-42J; details: in vivo
In short: (§1)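 AR42J tumor grown in right flank of male BALB/c nude mice (20-25 g, 6-8 weeks) by sc injection of 5 × 10⁶ cells; used after ~2 weeks at 4-6 mm diameter. Groups of five received 0.37 MBq (0.1 μg) ¹¹¹In-DOTA conjugate iv via tail vein (labeled in 0.25 M NH₄OAc pH 5.5, 95 °C, 15 min). Tissues dissected at 2, 6 or 24 h, weighed, γ-counted against 1% injected-activity standards; %ID/g, mean ± SD.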

[4] = Biodistribution in tumor of BALB/c mouse bearing rat AR42J cells at 0.37 MBq, iv after 2 hrs; type: ADME, organism-based, Neoplasm, AR-42J; details: in vivo; in short: as §1
Pancreas [5] = test: Biodistribution in pancreas of BALB/c mouse bearing rat AR42J cells at 0.37 MBq, iv after 2 hrs; type: ADME, organism-based, AR-42J; details: in vivo; in short: as §1
[6] = Biodistribution in adrenal gland of BALB/c mouse bearing rat AR42J cells at 0.37 MBq, iv after 2 hrs; type: ADME, organism-based, AR-42J; details: in vivo; in short: as §1
Kidney [7] = test: Biodistribution in kidney of BALB/c mouse bearing rat AR42J cells at 0.37 MBq, iv after 2 hrs; type: ADME, organism-based, AR-42J; details: in vivo; in short: as §1
Liver [8] = test: Biodistribution in liver of BALB/c mouse bearing rat AR42J cells at 0.37 MBq, iv after 2 hrs; type: ADME, organism-based, AR-42J; details: in vivo; in short: as §1
Stomach [9] = test: Biodistribution in stomach of BALB/c mouse bearing rat AR42J cells at 0.37 MBq, iv after 2 hrs; type: ADME, organism-based, AR-42J; details: in vivo; in short: as §1
Blood [10] = test: Biodistribution in blood of BALB/c mouse bearing rat AR42J cells at 0.37 MBq, iv after 6 hrs; type: ADME, organism-based, AR-42J; details: in vivo; in short: as §1
[11] = Biodistribution in tumor of BALB/c mouse bearing rat AR42J cells at 0.37 MBq, iv after 6 hrs; type: ADME, organism-based, Neoplasm, AR-42J; details: in vivo; in short: as §1
Pancreas [12] = test: Biodistribution in pancreas of BALB/c mouse bearing rat AR42J cells at 0.37 MBq, iv after 6 hrs; type: ADME, organism-based, AR-42J; details: in vivo; in short: as §1
[13] = Biodistribution in adrenal gland of BALB/c mouse bearing rat AR42J cells at 0.37 MBq, iv after 6 hrs; type: ADME, organism-based, AR-42J; details: in vivo; in short: as §1
Kidney [14] = test: Biodistribution in kidney of BALB/c mouse bearing rat AR42J cells at 0.37 MBq, iv after 6 hrs; type: ADME, organism-based, AR-42J; details: in vivo; in short: as §1
Liver [15] = test: Biodistribution in liver of BALB/c mouse bearing rat AR42J cells at 0.37 MBq, iv after 6 hrs; type: ADME, organism-based, AR-42J; details: in vivo; in short: as §1
Stomach [16] = test: Biodistribution in stomach of BALB/c mouse bearing rat AR42J cells at 0.37 MBq, iv after 6 hrs; type: ADME, organism-based, AR-42J; details: in vivo; in short: as §1
Blood [17] = test: Biodistribution in blood of BALB/c mouse bearing rat AR42J cells at 0.37 MBq, iv after 24 hrs; type: ADME, organism-based, AR-42J; details: in vivo; in short: as §1
[18] = Biodistribution in tumor of BALB/c mouse bearing rat AR42J cells at 0.37 MBq, iv after 24 hrs; type: ADME, organism-based, Neoplasm, AR-42J; details: in vivo; in short: as §1
Pancreas [19] = test: Biodistribution in pancreas of BALB/c mouse bearing rat AR42J cells at 0.37 MBq, iv after 24 hrs; type: ADME, organism-based, AR-42J; details: in vivo; in short: as §1
[20] = Biodistribution in adrenal gland of BALB/c mouse bearing rat AR42J cells at 0.37 MBq, iv after 24 hrs; type: ADME, organism-based, AR-42J; details: in vivo; in short: as §1
Kidney [21] = test: Biodistribution in kidney of BALB/c mouse bearing rat AR42J cells at 0.37 MBq, iv after 24 hrs; type: ADME, organism-based, AR-42J; details: in vivo; in short: as §1
Liver [22] = test: Biodistribution in liver of BALB/c mouse bearing rat AR42J cells at 0.37 MBq, iv after 24 hrs; type: ADME, organism-based, AR-42J; details: in vivo; in short: as §1
Stomach [23] = test: Biodistribution in stomach of BALB/c mouse bearing rat AR42J cells at 0.37 MBq, iv after 24 hrs; type: ADME, organism-based, AR-42J; details: in vivo; in short: as §1
Blood [24] = test: Biodistribution in blood of BALB/c mouse bearing rat AR42J cells at 0.37 MBq, iv after 2 hrs under cold condition; type: ADME, organism-based, AR-42J; details: in vivo
In short: (§2)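 Receptor block: groups of three AR42J tumor-bearing male BALB/c nude mice co-injected iv via tail vein with 0.37 MBq (0.1 μg) ¹¹¹In-DOTA conjugate plus 50 μg octreotide. Killed by CO₂/O₂ at 2 h; blood, tumor and tissues dissected, weighed and γ-counted against 1% injected-activity standards; %ID/g reported as mean ± SD.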

[25] = Biodistribution in tumor of BALB/c mouse bearing rat AR42J cells at 0.37 MBq, iv after 2 hrs under cold condition; type: ADME, organism-based, Neoplasm, AR-42J; details: in vivo; in short: as §2
Pancreas [26] = test: Biodistribution in pancreas of BALB/c mouse bearing rat AR42J cells at 0.37 MBq, iv after 2 hrs under cold condition; type: ADME, organism-based, AR-42J; details: in vivo; in short: as §2
[27] = Biodistribution in adrenal gland of BALB/c mouse bearing rat AR42J cells at 0.37 MBq, iv after 2 hrs under cold condition; type: ADME, organism-based, AR-42J; details: in vivo; in short: as §2
Kidney [28] = test: Biodistribution in kidney of BALB/c mouse bearing rat AR42J cells at 0.37 MBq, iv after 2 hrs under cold condition; type: ADME, organism-based, AR-42J; details: in vivo; in short: as §2
Liver [29] = test: Biodistribution in liver of BALB/c mouse bearing rat AR42J cells at 0.37 MBq, iv after 2 hrs under cold condition; type: ADME, organism-based, AR-42J; details: in vivo; in short: as §2
Stomach [30] = test: Biodistribution in stomach of BALB/c mouse bearing rat AR42J cells at 0.37 MBq, iv after 2 hrs under cold condition; type: ADME, organism-based, AR-42J; details: in vivo; in short: as §2
Spleen [31] = test: Biodistribution in spleen of BALB/c mouse bearing rat AR42J cells at 0.37 MBq, iv after 2 hrs; type: ADME, organism-based, AR-42J; details: in vivo; in short: as §1
Spleen [32] = test: Biodistribution in spleen of BALB/c mouse bearing rat AR42J cells at 0.37 MBq, iv after 6 hrs; type: ADME, organism-based, AR-42J; details: in vivo; in short: as §1
Spleen [33] = test: Biodistribution in spleen of BALB/c mouse bearing rat AR42J cells at 0.37 MBq, iv after 24 hrs; type: ADME, organism-based, AR-42J; details: in vivo; in short: as §1
Spleen [34] = test: Biodistribution in spleen of BALB/c mouse bearing rat AR42J cells at 0.37 MBq, iv after 2 hrs under cold condition; type: ADME, organism-based, AR-42J; details: in vivo; in short: as §2

Somatostatin receptor type 2, sequence (P30680 whole entry): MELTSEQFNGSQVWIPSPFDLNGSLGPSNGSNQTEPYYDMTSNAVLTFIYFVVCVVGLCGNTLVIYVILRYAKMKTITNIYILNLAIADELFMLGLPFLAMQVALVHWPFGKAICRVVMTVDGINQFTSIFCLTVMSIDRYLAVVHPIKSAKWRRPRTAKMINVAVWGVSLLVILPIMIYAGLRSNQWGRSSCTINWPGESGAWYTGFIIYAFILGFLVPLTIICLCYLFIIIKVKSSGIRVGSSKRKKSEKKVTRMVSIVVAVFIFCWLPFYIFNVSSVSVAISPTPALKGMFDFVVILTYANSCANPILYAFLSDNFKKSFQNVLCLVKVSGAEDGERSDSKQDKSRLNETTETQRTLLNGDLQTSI

## C[C@@H](O)[C@@H]1NC(=O)[C@H](CCCCN)NC(=O)[C@@H](Cc2c[nH]c3ccccc23)NC(=O)[C@H](Cc2ccc(O)cc2)NC(=O)[C@@H](NC(=O)[C@@H](Cc2ccccc2)NC(=O)CCCCCn2cc(COc3cc(OCc4cn(CCCCCC(=O)N[C@H](Cc5ccccc5)C(=O)N[C@H]5CSSC[C@@H](C(=O)N[C@H](CO)[C@@H](C)O)NC(=O)[C@H]([C@@H](C)O)NC(=O)[C@H](CCCCN)NC(=O)[C@@H](Cc6c[nH]c7ccccc67)NC(=O)[C@H](Cc6ccc(O)cc6)NC5=O)nn4)cc(C(=O)NCCOc4cc(OCCNC(=O)c5cc(OCc6cn(CCCCCC(=O)N[C@H](Cc7ccccc7)C(=O)N[C@H]7CSSC[C@@H](C(=O)N[C@H](CO)[C@@H](C)O)NC(=O)[C@H]([C@@H](C)O)NC(=O)[C@H](CCCCN)NC(=O)[C@@H](Cc8c[nH]c9ccccc89)NC(=O)[C@H](Cc8ccc(O)cc8)NC7=O)nn6)cc(OCc6cn(CCCCCC(=O)N[C@H](Cc7ccccc7)C(=O)N[C@H]7CSSC[C@@H](C(=O)N[C@H](CO)[C@@H](C)O)NC(=O)[C@H]([C@@H](C)O)NC(=O)[C@H](CCCCN)NC(=O)[C@@H](Cc8c[nH]c9ccccc89)NC(=O)[C@H](Cc8ccc(O)cc8)NC7=O)nn6)c5)cc(C(=O)NS(=O)(=O)CCNC(=O)CN5CCN(CC(=O)O)CCN(CC(=O)O)CCN(CC(=O)O)CC5)c4)c3)nn2)CSSC[C@@H](C(=O)N[C@H](CO)[C@@H](C)O)NC1=O
[1]
  IC50: 14 nM
[2]
  logD: -0.71
Blood [3]
  Drug uptake: 0.27 % ID/g
[4]
  Drug uptake: 0.52 % ID/g
Pancreas [5]
  Drug uptake: 1.02 % ID/g
[6]
  Drug uptake: 4.05 % ID/g
Kidney [7]
  Drug uptake: 4.62 % ID/g
Liver [8]
  Drug uptake: 47.6 % ID/g
Stomach [9]
  Drug uptake: 1.04 % ID/g
Blood [10]
  Drug uptake: 0.62 % ID/g
[11]
  Drug uptake: 1.03 % ID/g
Pancreas [12]
  Drug uptake: 2.04 % ID/g
[13]
  Drug uptake: 18.98 % ID/g
Kidney [14]
  Drug uptake: 7.65 % ID/g
Liver [15]
  Drug uptake: 70.97 % ID/g
Stomach [16]
  Drug uptake: 1.4 % ID/g
Blood [17]
  Drug uptake: 2.52 % ID/g
[18]
  Drug uptake: 1.53 % ID/g
Pancreas [19]
  Drug uptake: 1.17 % ID/g
[20]
  Drug uptake: 11.39 % ID/g
Kidney [21]
  Drug uptake: 10.6 % ID/g
Liver [22]
  Drug uptake: 52.71 % ID/g
Stomach [23]
  Drug uptake: 1.13 % ID/g
Blood [24]
  Drug uptake: 0.44 % ID/g
[25]
  Drug uptake: 1.19 % ID/g
Pancreas [26]
  Drug uptake: 0.29 % ID/g
[27]
  Drug uptake: 54.56 % ID/g
Kidney [28]
  Drug uptake: 7.44 % ID/g
Liver [29]
  Drug uptake: 2.96 % ID/g
Stomach [30]
  Drug uptake: 3.02 % ID/g
Spleen [31]
  Drug uptake: 16.84 % ID/g
Spleen [32]
  Drug uptake: 23.92 % ID/g
Spleen [33]
  Drug uptake: 20.26 % ID/g
Spleen [34]
  Drug uptake: 23.45 % ID/g

## C[C@@H](O)[C@@H]1NC(=O)[C@H](CCCCN)NC(=O)[C@@H](Cc2c[nH]c3ccccc23)NC(=O)[C@H](Cc2ccc(O)cc2)NC(=O)[C@@H](NC(=O)[C@@H](Cc2ccccc2)NC(=O)CCCCCn2cc(CO)nn2)CSSC[C@@H](C(=O)N[C@H](CO)[C@@H](C)O)NC1=O
[2]
  logD: -3.59
